ChEMBL document CHEMBL1129351, “Hypoxia-selective antitumor agents. 14. Synthesis and hypoxic cell cytotoxicity of regioisomers of the hypoxia-selective cytotoxin 5-[N,N-bis(2-chloroethyl)amino]-2,4-dinitrobenzamide” (J Med Chem, 1996)

Experiments:
[1] = Potency in clonogenic assay, defined by hypersensitivity factor calculated for UV4 cells versus AA8 cells [IC50(AA8)/IC50(UV4)]; type: functional, Cricetulus griseus
[2] = tested on: CHO-AA8; assay: Compound was tested for the concentration required to reduce cell survival under hypoxic conditions, using the cell line AA8 in the clonogenic assay.; type: functional, Cricetulus griseus
Procedure, shortened: (§1)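 Clonogenic assay on early-plateau Chinese hamster cells, grown in spinner flasks (AA8 to 10⁶/mL, UV4 to 6 × 10⁵/mL) and resuspended in fresh medium. Stirred 10 mL suspensions at 10⁶/mL were exposed to drug for 1 h under continuous 5% CO₂ in N₂; cells and drug solutions were pre-equilibrated under gas for 1 h. C₁₀ = concentration (µM) giving 10% survival relative to controls.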

[3] = The ratio of C10 values in air and N2 using AA8 cell line.; type: functional, CHO-AA8
Procedure, shortened: (§2)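 Stirred early-plateau suspensions (10⁶/mL) of AA8 or UV4 cells were exposed to drug for 1 h under continuous gassing with 5% CO₂ in air or in N₂, after 1 h pre-equilibration, and then plated for clonogenic survival. C₁₀ (10% survival) was found for each gas phase and the ratio C₁₀(air)/C₁₀(N₂) reported.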

[4] = tested on: UV4; assay: Compound was tested for the concentration required to reduce cell survival under hypoxic conditions, using the cell line UV4 in the clonogenic assay.; type: functional, Cricetulus griseus; procedure, shortened: as §1
[5] = Potency in clonogenic assay defined by Hypersensitivity factor calculated for AA8 cells versus EMT6 cells [IC50(AA8)/IC50 (EMT6)]; type: functional
Procedure, shortened: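 Aerobic growth-inhibition microassay run in parallel on AA8 (200/well), UV4 (300/well) and murine mammary EMT6 (75/well) cells. After 24 h growth, cells were given 18 h drug exposure in RMEM/5% FBS, washed, grown a further 78 h, and stained with methylene blue. The hypersensitivity factor is IC₅₀(AA8)/IC₅₀(named line), reported as intraexperiment means ± SEM.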

[6] = The ratio of C10 values in air and N2 using UV4 cell line.; type: functional; procedure, shortened: as §2
[7] = tested on: CHO-AA8; assay: Inhibition of growth under aerobic conditions in AA8 cells; type: functional, cell-based; conditions: Cricetulus griseus
Procedure, shortened: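 Growth-inhibition microassay: AA8 cells, 200 per well, were grown 24 h, then exposed aerobically to drug in RMEM with 5% fetal bovine serum for 18 h and washed three times. After a further 78 h they were stained with methylene blue. IC₅₀ = concentration giving 50% growth inhibition relative to controls; means ± SEM, values without SEM from a single determination.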

[8] = tested on: CHO-AA8; assay: Inhibitory activity against AA8 cell growth in aerobic condition after 4 hr of exposure; type: functional, cell-based; conditions: Cricetulus griseus, CHO-AA8, 4 h

SMILES | Hypersensitivity factor [1] | C10 [2] [µM] | Ratio [3] | C10 [4] [µM] | Hypersensitivity factor [5] | Ratio [6] | IC50 [7] [µM] | IC50 [8] [µM]
CN(C)CCNC(=O)c1cc(N(CCCl)CCCl)c([N+](=O)[O-])cc1[N+](=O)[O-] | 3.1 | 1300 | 3.1 | 400 | 6.7 | 44 |  | 
O=C(NCC(O)CO)c1c([N+](=O)[O-])ccc(N(CCCl)CCCl)c1[N+](=O)[O-] (stereo unspecified) | 2.7 |  |  |  | 1.7 |  | 652 | 
CN(C)CCNC(=O)c1ccc(N(CCCl)CCCl)c([N+](=O)[O-])c1[N+](=O)[O-] | 1 | 140 | 0.82 | 160 | 1.2 | 4 | 13 | 
O=C(NCC(O)CO)c1cc([N+](=O)[O-])c([N+](=O)[O-])cc1N(CCCl)CCCl (stereo unspecified) | 1.5 |  |  |  | 1.9 |  | 73 | 
O=C(NCC(O)CO)c1cc([N+](=O)[O-])c(N(CCCl)CCCl)cc1[N+](=O)[O-] (stereo unspecified) | 12 |  |  |  | 3.5 |  | 81 | 
NC(=O)c1c([N+](=O)[O-])ccc(N(CCCl)CCCl)c1[N+](=O)[O-] | >2.6 |  |  |  |  |  | > 244 | 
CN(C)CCNC(=O)c1cc([N+](=O)[O-])c(N(CCCl)CCCl)c([N+](=O)[O-])c1 | 1.8 | 270 | 0.96 | 250 | 2.1 | 1.04 | 62 | 
O=C(NCC(O)CO)c1cc(N(CCCl)CCCl)c([N+](=O)[O-])cc1[N+](=O)[O-] (stereo unspecified) | 3.4 |  |  | 3600 | 2.3 | 8.6 |  | 
CN(C)CCNC(=O)c1cc([N+](=O)[O-])cc([N+](=O)[O-])c1N(CCCl)CCCl | 13 |  | >2.35 | 1100 | 2.5 | 68 | 150 | 
NC(=O)c1cc([N+](=O)[O-])c(N(CCCl)CCCl)c([N+](=O)[O-])c1 | 1.5 |  |  |  | 1.3 |  | 97 | 
NC(=O)c1cc(N(CCCl)CCCl)c(NO)cc1[N+](=O)[O-] |  |  |  |  |  |  |  | 180
NC(=O)c1ccc(N(CCCl)CCCl)c([N+](=O)[O-])c1[N+](=O)[O-] | 1 |  |  |  | 3.1 |  | 20 | 
O=C(NCC(O)CO)c1cc([N+](=O)[O-])c(N(CCCl)CCCl)c([N+](=O)[O-])c1 (stereo unspecified) | 0.9 |  |  |  | 2.3 |  | 320 | 
NC(=O)c1cc([N+](=O)[O-])cc([N+](=O)[O-])c1N(CCCl)CCCl | 4.3 |  |  |  | 0.7 |  | 73 | 
O=C(NCC(O)CO)c1ccc(N(CCCl)CCCl)c([N+](=O)[O-])c1[N+](=O)[O-] (stereo unspecified) | 2.3 |  |  |  | 3 |  | 108 | 
NC(=O)c1cc([N+](=O)[O-])c([N+](=O)[O-])cc1N(CCCl)CCCl | 0.88 |  |  |  | 0.43 |  | 1.6 | 
NC(=O)c1cc(N(CCCl)CCCl)c([N+](=O)[O-])cc1[N+](=O)[O-] | 6.4 |  |  | 3400 | 1.1 | 42 |  | 
O=C(NCC(O)CO)c1cc([N+](=O)[O-])cc([N+](=O)[O-])c1N(CCCl)CCCl (stereo unspecified) | 4.9 |  |  |  | 1.8 |  | 500 | 
CN(C)CCNC(=O)c1c([N+](=O)[O-])ccc(N(CCCl)CCCl)c1[N+](=O)[O-] | 2.7 | 2200 | 2.2 | 2200 | 3 | 116 | 426 | 
CN(C)CCNC(=O)c1cc([N+](=O)[O-])c(N(CCCl)CCCl)cc1[N+](=O)[O-] | 13 | 120 | 3.2 | 12 | 5.8 | 7.5 | 12 | 
NC(=O)c1cc([N+](=O)[O-])c(N(CCCl)CCCl)cc1[N+](=O)[O-] | 2.8 |  |  |  | 1.9 |  | 11 | 
CN(C)CCNC(=O)c1cc([N+](=O)[O-])c([N+](=O)[O-])cc1N(CCCl)CCCl | 1.4 | 44 | 0.098 | 18 | 3 | 1.8 | 4 | 
